Results published in ChEMBL document CHEMBL3297695, “Sesquiterpenoids from Pittocaulon filare” (2014).

How the values were obtained:
[1] = tested on: Mus musculus; assay: Antiinflammatory activity against CD1 mouse ear edema model assessed as reduction of TPA-induced ear edema measured per ear administered topically 10 mins prior to TPA challenge measured after 4 hrs; format: functional
Method in brief: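 Male CD-1 mice (25−30 g), housed at 27 ± 1 °C on a 12/12 h light−dark cycle with food and water ad libitum. Compounds were applied topically to the ear in acetone−CH2Cl2 (1:1). Edema was induced by TPA and quantified as the weight of ear biopsies taken 4 h after sample application. The ID50 is expressed in μmol/ear. Data are mean ± SEM.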

[2] = tested on: Mus musculus; assay: Antiinflammatory activity against TPA-induced CD1 mouse ear edema model assessed as neutrophil infiltration by measuring myeloperoxidase content at 1 umol/ear administered topically 10 mins prior to TPA challenge measured after 4 hrs relative to control; format: functional
Method in brief: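 Male CD-1 mice (25−30 g), ear edema induced by TPA. Compounds were applied topically at 1 μmol/ear in acetone−CH2Cl2 (1:1). MPO activity, used as a marker of neutrophils, was measured in ear biopsies taken 4 h after application by an adapted Bradley/Suzuki method. Results are given as % MPO content, mean ± SEM, analysed by ANOVA with Dunnett test against control.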

| Structure (SMILES) | Activity [1] | ID50 [1] [µmol] | Activity [2] [%] |
| --- | --- | --- | --- |
| C=C1[C@@H]2CC(=O)[C@H]([C@@H](C)OC(C)=O)[C@H]2[C@H](C(C)C)[C@@H](OC(=O)[C@@H](C)CC)[C@H]1OC(=O)/C=C(\C)CC | Dose-dependent effect | 0.17 | 12.67 |
| C=C1[C@H]2[C@@H](/C(=C/C)C(=O)[C@H]2OC(=O)[C@@H](C)CC)[C@H]([C@@]2(C)CO2)[C@@H](OC(=O)[C@@H](C)CC)[C@H]1OC(=O)/C=C(\C)CC | Dose-dependent effect | 0.55 | 11.07 |
| C=C1[C@H]2[C@@H]([C@@H]([C@@H](C)OC(C)=O)C(=O)[C@H]2OC(=O)[C@@H](C)CC)[C@H]([C@@]2(C)CO2)[C@@H](OC(=O)[C@@H](C)CC)[C@H]1OC(=O)/C=C(\C)CC | Dose-dependent effect | 0.18 | 19.05 |
| COc1ccc2c(c1)c(CC(=O)O)c(C)n2C(=O)c1ccc(Cl)cc1 [INDOMETHACIN] |  | 0.24 | 8.83 |
